An excerpt weighted towards active compounds, which were near 1.4% of everything screened.
TNAP inh hiacc – human TNAP enzyme inhibitors, primary screen, biochemical, luminescent, high phosphate acceptor level, uHTS; 200,000 compounds, 0.03% hits; inhibition, % at 20 µM; purified TNAP, CDP-star luminescence, 1 M DEA; AID 1135, 2008;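 active = over 50% inhibition of tissue-nonspecific alkaline phosphatase at 20 µM in the single-dose screen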;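 also: plate controls were DMSO wells for no effect and EDTA-quenched wells as full inhibition for full effect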
TNAP act hiacc – TNAP activators at high phosphate acceptor level, primary screen, biochemical, luminescence, uHTS. Alkaline phosphatase, tissue-nonspecific isozyme (Homo sapiens), P05186. purified TNAP, CDP-star luminescence, 1 M DEA, 30 min; hits give high values; 0 = EDTA background, 1 = DMSO-only activity. activation factor at 20 µM. 200,000 tested, under 10 active. AID 1136, 2008;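 active = activation factor at least 2 at 20 µM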
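Assay system: human TNAP; Input: enzyme diluted 1/800 final; Reagent: CDP-star luminogenic substrate at 100 µM final; Timing: 30 min, room temperature; Signal: luminescence; Evaluation: TNAP activation factor scaled between EDTA and DMSO control wells.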
CHT PAM – CHT positive allosteric modulators, primary screen, cell-based, membrane potential dye, choline EC20 | CHT-expressing cells; hits give high values; LV-AA mutant CHT in HEK293 cells | B-score at 10 µM | 310,000 compounds, 0.49% hits | AID 488977, 2010;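 active = initial fluorescence not abnormally high and integrated response B-score, plate-corrected, over 3 SD above library mean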
Target sequence (Q9GZV3 whole entry, looked up): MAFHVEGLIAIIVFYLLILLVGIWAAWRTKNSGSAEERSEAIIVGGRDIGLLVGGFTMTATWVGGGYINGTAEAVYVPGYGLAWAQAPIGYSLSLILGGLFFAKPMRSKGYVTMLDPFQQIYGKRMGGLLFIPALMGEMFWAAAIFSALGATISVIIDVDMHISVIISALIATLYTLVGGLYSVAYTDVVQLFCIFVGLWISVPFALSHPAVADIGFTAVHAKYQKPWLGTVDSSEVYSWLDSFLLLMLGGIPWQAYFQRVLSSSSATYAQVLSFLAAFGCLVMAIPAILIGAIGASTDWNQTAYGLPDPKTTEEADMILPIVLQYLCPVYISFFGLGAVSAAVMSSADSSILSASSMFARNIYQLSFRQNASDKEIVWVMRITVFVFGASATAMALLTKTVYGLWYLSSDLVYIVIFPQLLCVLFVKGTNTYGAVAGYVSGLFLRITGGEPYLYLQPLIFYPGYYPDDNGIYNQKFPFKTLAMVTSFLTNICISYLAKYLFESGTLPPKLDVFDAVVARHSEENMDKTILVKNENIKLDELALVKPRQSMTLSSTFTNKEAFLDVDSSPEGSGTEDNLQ
ABCB6 inh 2 – ABCB6 transporter inhibitors, primary screen, K562-ABCB6 cells, flow cytometry, MLPCN library. ATP-binding cassette sub-family B member 6 (Homo sapiens), Q9NP58. K562-ABCB6 porphyrin accumulation, 1 h; hits give low values. fluorescence ratio to DMSO, % at 10 µM. 360,000 compounds, 0.19% hits. AID 602162, 2011;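 active = fluorescence ratio to DMSO below 75%, the collection mean minus 3 SD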;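 also: signal is porphyrin accumulated inside mitochondria; 100% equals median channel fluorescence of DMSO control wells; lower ratio means ABCB6 inhibition with less porphyrin fluorescence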
TNAP inh noacc – human TNAP enzyme inhibitors, primary screen, biochemical, luminescent, no phosphate acceptor, uHTS | AID 1012, 2008 | 200,000 compounds, 0.26% hits | purified TNAP, CDP-star luminescence, 30 min | inhibition, % at 20 µM;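 active = tissue-nonspecific alkaline phosphatase inhibition above about 50% at 20 µM in the single-dose screen, limit read from the data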;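 also: 0% = DMSO negative control and 100% = EDTA positive control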
CHT block – inhibitors of human choline transporter CHT | CHT-expressing cells, membrane potential dye, choline response; hits give low values | B-score at 10 µM | 310,000 compounds, 0.86% hits | AID 488975, 2010;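 active = B-score over 3 SD under the library average, and starting fluorescence ratio not unusually high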;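 also: choline stimulus applied at its EC90 after an EC20 pre-addition; B-score computed on integrated fluorescence ratio after choline addition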
CHT inh conf – CHT inhibitors, confirmation, cell-based, membrane potential dye, duplicate. AID 493221, 2011. 2,400 compounds, 70% hits. CHT activity remaining % of control (hits give low values), % at 10 µM. CHT-expressing cells, choline membrane potential dye; LV-to-AA substituted CHT, HEK293 cells. shares compounds with CHT block;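 active = choline transporter activity left, mean of duplicates at 10 µM, below buffer-only control mean minus 3 SD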;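 also: depolarization triggered by choline at its EC90 following an EC20 pre-addition; 0% = hemicholinium-3 full block and 100% = buffer-only control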
HEK293 CHT ctr – membrane potential effects in parental HEK293, counter-screen for CHT inhibitor project, cell-based, membrane potential dye. shares compounds with CHT block. choline response; active = decrease or increase beyond buffer ±3SD. membrane potential ratio readout (active if shifted either direction beyond buffer ±3SD; no single direction) at 10 µM. 2,400 compounds, 4% hits. AID 493222, 2011;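 also: parental cells lack the transporter so any hit is non-specific; ratio is peak minus trough fluorescence over baseline after EC90 choline challenge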
* = called active by the depositor; i = inactive; x = no result given.

SMILES	TNAP inh hiacc	TNAP act hiacc	CHT PAM	ABCB6 inh 2	TNAP inh noacc	CHT block	CHT inh conf	HEK293 CHT ctr
COc1cc2c(cc1OC)/C(=C/C(=O)c1ccccc1F)NCC2	x	x	i	96.0	x	-5.3*	51.8%*	i
O=C(Nc1ccccc1Cl)OC1CCCCC1	x	x	i	95.0	x	i	x	x
Cn1c(=O)[nH]c(=O)c2c1nc(N1CCCCC1)n2CCCSc1nnnn1-c1ccccc1	3.3	1	i	98.0	-16.3	i	x	x
Cc1cccc(OCc2nnc(SCC(=O)O)n2-c2ccccc2)c1	x	x	i	98.0	x	i	x	x
Cc1ccc(C(=O)C[n+]2cccc(C(N)=O)c2)cc1	x	x	i	75.0	x	i	x	x
Cc1cc(C)cc(OCC(O)CN2CCC(CN3C(=O)c4cccc5cccc(c45)C3=O)CC2)c1 (configuration not stated)	x	x	i	88.0	x	-5.52*	57.6%*	i
CC1CC(C)CN(c2nc3c(c(=O)[nH]c(=O)n3C)n2CCCSc2nc3ccccc3s2)C1 (configuration not stated)	x	x	x	99.0	x	x	x	x
CC1CN(Cc2ccco2)C(=S)NC1=O (configuration not stated)	x	x	x	100.0	x	x	x	x
O=C(COC(=O)C12CC3CC(CC(Cl)(C3)C1)C2)Nc1ccccc1	x	x	x	99.0	x	x	x	x
CC(C)(C)C(=O)N1CCN(c2ccc(NC(=O)c3ccc4c(c3)OCCO4)cc2)CC1	x	x	i	95.0	x	-5.38*	65.8%*	i
CCNC(=O)/C(C#N)=C/c1c(N2CCN(c3ccccc3)CC2)nc2c(C)cccn2c1=O	x	x	i	91.0	x	i	x	x
Cn1c(CN2CCCCC2)nc2cc(NC(=O)c3ccccc3Cl)ccc21	2.7	1	i	95.0	-4.6	-7.49*	40.2%*	i
CC(=O)SC1CC(=O)C=C2CCC3C4CCC(=O)OC4(C)CCC3C21C (configuration not stated)	x	x	x	103.0	x	x	x	x
CN1CCN(CCOCCOc2ccc(Br)cc2Cl)CC1	x	x	i	97.0	x	-6.66*	56.4%*	i
CCCS(=O)(=O)NC(=O)C1(C)CCN(C(=O)c2cccc(OC(F)(F)F)c2)C1 (configuration not stated)	x	x	x	98.0	x	x	x	x
Cc1occc1-c1nnc(SCC(=O)Nc2nccs2)n1CCc1ccccc1	-6.8	1.1	i	x	-7.5	-6.51*	i	i
COc1ccc(NC(=O)CCCNC(=O)c2ccc(Cl)cc2)cc1OC	x	x	i	97.0	x	-6.59*	i	i
c1cncc(CSc2nnc(-c3cccnc3)n2Cc2ccco2)c1	-4.2	1	x	x	-9.5	x	x	x
CC(C)C(NC(=O)c1ccccc1Cl)C(=O)OCc1nc2scc(-c3ccccc3Cl)c2c(=O)[nH]1 (configuration not stated)	3.1	1	i	97.0	-2.9	-5.08*	i	i

Assay outcomes from PubChem BioAssay.
